The subject of data set [1] is Nocardia brasiliensis. Description: Antibacterial activity against Nocardia brasiliensis isolated from actinomycetoma patient by broth dilution method. It is filed as functional. In a few lines:
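CLSI M24-A broth microdilution on 30 N. brasiliensis isolates from human actinomycetoma, including HUJEG-1, identified biochemically and by 16S rRNA gene fragment sequencing. Ground colonies were suspended to 0.5 McFarland in cation-adjusted Mueller-Hinton broth, giving 1 × 10^4 to 5 × 10^4 CFU per well, and added to serial drug dilutions. Incubation was 3 days at 35°C. MIC is the lowest concentration giving total growth inhibition; MIC50/MIC90 are reported.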
On the technique in general: In broth dilution the organism is exposed to a series of concentrations in liquid medium.

Data set [2] deals with Nocardia brasiliensis. Description: Antibacterial activity against Nocardia brasiliensis isolated from actinomycetoma patient by broth dilution method in presence of clavulanic acid. In kind it is functional. The method, boiled down:
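Same CLSI M24-A broth microdilution: 30 human actinomycetoma N. brasiliensis isolates, cation-adjusted Mueller-Hinton broth, inoculum 1 × 10^4 to 5 × 10^4 CFU per well, 3 days at 35°C. Clavulanic acid at 0.25 μg/ml was added with each carbapenem dilution. Drug-free growth well; E. coli ATCC 25922 and S. aureus ATCC 29213 as external controls. MIC is total growth inhibition.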

The test system of another data set is Mus musculus. In words: Plasma concentration in mouse at 3.3 mg/kg, po. It is filed as ADME, organism-based. On the set-up: dose 3.3 mg/kg, route oral. The note with it: in vivo.
Data set [3] can be described thus: Tmax in mouse plasma at 3.3 mg/kg, po. It is filed as ADME, organism-based. Details: dose 3.3 mg/kg, route oral.

Values after ≈ are worked out from the molar mass of the structure shown.

Broadly, the MIC50 is an inhibitory concentration at the 50% level, which refers to growth in some studies and to a panel of isolates in others. By MIC90 is commonly meant the lowest concentration that inhibits either 90% of growth or 90% of the strains tested, depending on the study. In the data set with Nocardia brasiliensis [1], `C[C@@H](O)[C@H]1C(=O)N2C(C(=O)O)=C(S[C@@H]3CN[C@H](C(=O)N(C)C)C3)[C@H](C)[C@H]12` [MEROPENEM] registered an MIC50 of 2 µg/mL (≈ 5.22 µM) and an MIC90 of 8 µg/mL (≈ 20.9 µM). Further, in the data set with Nocardia brasiliensis [2], the MIC50 came to 2 µg/mL and the MIC90 is 8 µg/mL.
In the data set on Nocardia brasiliensis [1], `COc1c(N2CC[C@@H](C(C)(C)N)C2)c(F)cc2c(=O)c3c(=O)[nH]sc3n(C3CC3)c12` yielded an MIC50 of 0.125 µg/mL (≈ 0.289 µM) and an MIC90 of 0.5 µg/mL (≈ 1.16 µM).
Consider `C[C@@H](O)[C@H]1C(=O)N2C(C(=O)O)=C(SCCNC=N)C[C@H]12` [IMIPENEM ANHYDROUS], for which the MIC50 was determined as 64 µg/mL (≈ 214 µM) with Nocardia brasiliensis [1] and 64 µg/mL in the data set with Nocardia brasiliensis [2]. Also, the MIC90 against Nocardia brasiliensis [1] and in the data set with Nocardia brasiliensis [2] was over 64 µg/mL throughout.
One may read the Tmax as the time at which the peak concentration occurs. In the data set on Nocardia brasiliensis [1], `Clc1ccc(COC(Cn2ccnc2)c2ccc(Cl)cc2Cl)cc1` (centres undefined) [ECONAZOLE] came in with an MIC50 of 2 µg/mL (≈ 5.24 µM) and an MIC90 of 4 µg/mL (≈ 10.5 µM). Moreover, in the data set on Mus musculus, the Cp was determined as 230 ng/mL. For the same compound, the Tmax in data set [3] came out at 1 h.

(Values after ChEMBL document CHEMBL1255484, “In vitro activity of ACH-702, a new isothiazoloquinolone, against Nocardia brasiliensis compared with econazole and the carbapenems imipenem and meropenem alone or in combination with clavulanic acid” (Antimicrob Agents Chemother, 2010).)
